Experimental data from ChEMBL document CHEMBL3425469, “Discovery of imidazo[2,1-b]thiazole HCV NS4B inhibitors exhibiting synergistic effect with other direct-acting antiviral agents” (J Med Chem, 2015).

Tests used:
[1] = Cytotoxicity against human HuH7 cells assessed as cell proliferation by cell titer assay; assay type: cell-based, Huh-7
How it was run: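 Huh-7 cells carrying GT1b Con1 bicistronic replicon seeded at 8000 cells/well; compound added at 0.5% DMSO final, 37°C for 72 h. Proliferation read with CellTiter-Fluor reagent per manufacturer; CC50 fitted from concentration-response, average of at least two independent determinations.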

Hepatitis C virus [2] = test: Antiviral activity against Hepatitis C virus genotype 1b Con1 infected in human HuH7 cells after 72 hrs by luciferase assay; assay type: functional, cell-based, Hepacivirus hominis; settings: genotype 1b Con 1, Huh-7, 72 h
How it was run: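 Huh-7 cells stably carrying a genotype 1b Con1 bicistronic luciferase replicon, seeded at 8000 cells/well. Compounds were added at 0.5% DMSO final and incubated at 37°C for 72 h. Read-out was Bright-Glo luciferase, with cell proliferation measured by CellTiter-Fluor. EC50 is the mean of at least two independent runs. Some values are given as percent inhibition at 10 µM.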

Hepatitis C virus [3] = test: Antiviral activity against Hepatitis C virus genotype 1b Con 1 infected in human HuH7 cells at 10 uM after 72 hrs by luciferase assay; assay type: functional, Hepacivirus hominis; settings: genotype 1b Con 1, Huh-7, 72 h
How it was run: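 Huh-7 cells carrying a GT1b Con1 bicistronic luciferase replicon, 8000 cells/well. Compound tested at 10 µM in 0.5% DMSO final, 37°C for 72 h. Replicon signal read as luciferase (Bright-Glo) and reported as percentage inhibition at 10 µM. Cell proliferation measured in parallel with CellTiter-Fluor. Values are the average of at least two independent determinations.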

Hepatitis C virus [4] = test: Antiviral activity against Hepatitis C virus genotype 1b harboring Y93H NS5A mutation transfected in human HuH7 cells after 72 hrs by luciferase assay; assay type: functional, cell-based, Hepacivirus hominis; settings: Huh-7, 72 h
How it was run: (§1)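 Huh-7 cells were transiently electroporated with genotype 1b replicon RNA carrying the specified mutation and plated at 10000 cells/well. Compounds were added at 0.5% DMSO final for 72 h at 37°C. Read-out was Bright-Glo luciferase. EC50 is the mean of two independent runs within 2-fold of each other. A reference drug EC50 was measured alongside each mutant replicon to validate it.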

Hepatitis C virus [5] = test: Antiviral activity against Hepatitis C virus genotype 1b harboring S282T NS5B (active site) mutation transfected in human HuH7 cells after 72 hrs by luciferase assay; assay type: functional, cell-based, Hepacivirus hominis; settings: Huh-7, 72 h; how it was run: as §1
Hepatitis C virus [6] = test: Antiviral activity against Hepatitis C virus genotype 1b harboring M423I NS5B (thumb 2) mutation transfected in human HuH7 cells after 72 hrs by luciferase assay; assay type: functional, cell-based, Hepacivirus hominis; settings: Huh-7, 72 h; how it was run: as §1
Hepatitis C virus [7] = test: Antiviral activity against Hepatitis C virus genotype 1b harboring A156T NS3/4A mutation transfected in human HuH7 cells after 72 hrs by luciferase assay; assay type: functional, cell-based, Hepacivirus hominis; settings: Huh-7, 72 h; how it was run: as §1
Hepatitis C virus [8] = test: Antiviral activity against Hepatitis C virus genotype 1b harboring Y448H NS5B (palm) mutation transfected in human HuH7 cells after 72 hrs by luciferase assay; assay type: functional, cell-based, Hepacivirus hominis; settings: Huh-7, 72 h; how it was run: as §1
Hepatitis C virus [9] = test: Antiviral activity against Hepatitis C virus genotype 1b harboring V105M mutation transfected in human HuH7 cells after 72 hrs by luciferase assay; assay type: functional, cell-based, Hepacivirus hominis; settings: Huh-7, 72 h; how it was run: as §1
Hepatitis C virus [10] = test: Antiviral activity against Hepatitis C virus genotype 1b harboring P495A NS5B (thumb 1) mutation transfected in human HuH7 cells after 72 hrs by luciferase assay; assay type: functional, cell-based, Hepacivirus hominis; settings: Huh-7, 72 h; how it was run: as §1
Hepatitis C virus [11] = test: Antiviral activity against Hepatitis C virus genotype 1b harboring H94R mutation transfected in human HuH7 cells after 72 hrs by luciferase assay; assay type: functional, cell-based, Hepacivirus hominis; settings: Huh-7, 72 h; how it was run: as §1
Hepatitis C virus [12] = test: Antiviral activity against Hepatitis C virus genotype 1b harboring F98C mutation transfected in human HuH7 cells after 72 hrs by luciferase assay; assay type: functional, cell-based, Hepacivirus hominis; settings: Huh-7, 72 h; how it was run: as §1
Hepatitis C virus [13] = test: Antiviral activity against Hepatitis C virus genotype 1b harboring H3R NS4B mutation transfected in human HuH7 cells after 72 hrs by luciferase assay; assay type: functional, cell-based, Hepacivirus hominis; settings: Huh-7, 72 h; how it was run: as §1
Hepatitis C virus [14] = test: Antiviral activity against Hepatitis C virus genotype 1b harboring Q26R mutation transfected in human HuH7 cells after 72 hrs by luciferase assay; assay type: functional, cell-based, Hepacivirus hominis; settings: Huh-7, 72 h; how it was run: as §1

SMILES | CC50 [1] | EC50 (Hepatitis C virus [2]) | further results
O=C(c1nc2sc3c(n2c1Cl)CCC3)N1CCN(C2CCCC2)C(=O)C1 | > 10000 nM | 130 nM | –
O=C(c1nc2sc3cc(Cl)ccc3n2c1Cl)N1CCN(C2CCCC2)C(=O)C1 | > 10000 nM | 1850 nM | –
O=C(c1nc2sc3cc(Br)ccc3n2c1Cl)N1CCN(C2CCCC2)C(=O)C1 | > 10000 nM | 1790 nM | –
O=C1CCCc2c1sc1nc(C(=O)N3CCN(C4CCCC4)C(=O)C3)c(Cl)n21 | > 10000 nM | > 10000 nM | –
Cc1cn2c(Cl)c(C(=O)N3CCN(C4CCCC4)C(=O)C3)nc2s1 | > 10000 nM | – | inhibition at 10 µM (Hepatitis C virus [3]): 46%
CC1(C)CCc2c(sc3nc(C(=O)N4CCN(C5CCCC5)C(=O)C4)c(Cl)n23)C1 | > 10000 nM | 1120 nM | –
O=C(c1nc2sc3ccccc3n2c1Cl)N1CCN([C@H]2CC[C@H](O)CC2)C(=O)C1 | > 10000 nM | 330 nM | –
O=C(c1nc2scc(C3CC3)n2c1Cl)N1CCN(C2CC=CC2)C(=O)C1 | > 10000 nM | 79 nM | –
Cc1c(C(C)C)sc2nc(C(=O)N3CCN(C4CCCC4)C(=O)C3)c(Cl)n12 | > 10000 nM | – | inhibition at 10 µM (Hepatitis C virus [3]): 50%
Cc1csc2nc(C(=O)N3CCN(C4CCCC4)C(=O)C3)c(Cl)n12 | > 10000 nM | – | inhibition at 10 µM (Hepatitis C virus [3]): 53%
O=C(c1nc2sc(Cl)c(C3CC3)n2c1Cl)N1CCN(C2CCCC2)C(=O)C1 | > 10000 nM | 8600 nM | –
CC(C)Cc1c(Cl)sc2nc(C(=O)N3CCN(C4CCCC4)C(=O)C3)c(Cl)n12 | > 10000 nM | 6700 nM | –
Cc1ccc2c(c1)sc1nc(C(=O)N3CCN(C4CCCC4)C(=O)C3)c(Cl)n12 | > 10000 nM | 300 nM | –
O=C(c1nc2sc3ccccc3n2c1Cl)N1CCN(C2CC=CC2)C(=O)C1 | > 10000 nM | 31 nM | EC50 (Hepatitis C virus [4]): 19 nM; EC50 (Hepatitis C virus [5]): 25 nM; EC50 (Hepatitis C virus [6]): 32 nM; EC50 (Hepatitis C virus [7]): 77 nM; EC50 (Hepatitis C virus [8]): 33 nM; EC50 (Hepatitis C virus [9]): 12500 nM; EC50 (Hepatitis C virus [10]): 22 nM; EC50 (Hepatitis C virus [11]): 6400 nM; EC50 (Hepatitis C virus [12]): 3270 nM; EC50 (Hepatitis C virus [13]): 4850 nM; EC50 (Hepatitis C virus [14]): 4960 nM
O=C(c1nc2sc3ccccc3n2c1Cl)N1CCN(C2CCCC2)C(=O)C1 | > 10000 nM | 92 nM | –
CC(C)c1cn2c(Cl)c(C(=O)N3CCN(C4CCCC4)C(=O)C3)nc2s1 | > 10000 nM | 1320 nM | –
CC1CCc2c(sc3nc(C(=O)N4CCN(C5CCCC5)C(=O)C4)c(Cl)n23)C1 (configuration not stated) | > 10000 nM | 260 nM | –
O=C(c1nc2sc3c(n2c1Cl)CCCCC3)N1CCN(C2CCCC2)C(=O)C1 | > 10000 nM | 940 nM | –
O=C(c1nc2scc(C3CC3)n2c1Cl)N1CCN([C@H]2CC[C@H](O)CC2)C(=O)C1 | > 10000 nM | 890 nM | –
CC(C)Cc1csc2nc(C(=O)N3CCN(C4CCCC4)C(=O)C3)c(Cl)n12 | > 10000 nM | 740 nM | –
O=C(c1nc2sc3c(n2c1Cl)CCCC3)N1CCN(C2CCCC2)C(=O)C1 | > 10000 nM | 190 nM | –
O=C(c1nc2sccn2c1Cl)N1CCN(C2CCCC2)C(=O)C1 | > 10000 nM | > 10000 nM | –
COc1ccc2c(c1)sc1nc(C(=O)N3CCN(C4CCCC4)C(=O)C3)c(Cl)n12 | > 10000 nM | 8630 nM | –
